These results are taken from ChEMBL document CHEMBL3861979, “Polyprenylated Benzoylphloroglucinols with DNA Polymerase Inhibitory Activity from the Fruits of Garcinia schomburgkiana” (J Nat Prod, 2016).

A short description of test [1]: Inhibition of calf thymus DNA polymerase alpha assessed as reduction in [3H]dTTP incorporation using poly(dA)/oligo(dT)18 as template/primer preincubated for 10 mins followed by template/primer addition measured after 60 mins. Details: species or system Bos taurus. The essentials: (§1)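 IC50 values are given as mean ± SD from three independent experiments.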
The target in a further test is T1, DNA polymerase lambda (Homo sapiens, UniProt Q9UGP5).
T1 sequence (Q9UGP5 whole entry): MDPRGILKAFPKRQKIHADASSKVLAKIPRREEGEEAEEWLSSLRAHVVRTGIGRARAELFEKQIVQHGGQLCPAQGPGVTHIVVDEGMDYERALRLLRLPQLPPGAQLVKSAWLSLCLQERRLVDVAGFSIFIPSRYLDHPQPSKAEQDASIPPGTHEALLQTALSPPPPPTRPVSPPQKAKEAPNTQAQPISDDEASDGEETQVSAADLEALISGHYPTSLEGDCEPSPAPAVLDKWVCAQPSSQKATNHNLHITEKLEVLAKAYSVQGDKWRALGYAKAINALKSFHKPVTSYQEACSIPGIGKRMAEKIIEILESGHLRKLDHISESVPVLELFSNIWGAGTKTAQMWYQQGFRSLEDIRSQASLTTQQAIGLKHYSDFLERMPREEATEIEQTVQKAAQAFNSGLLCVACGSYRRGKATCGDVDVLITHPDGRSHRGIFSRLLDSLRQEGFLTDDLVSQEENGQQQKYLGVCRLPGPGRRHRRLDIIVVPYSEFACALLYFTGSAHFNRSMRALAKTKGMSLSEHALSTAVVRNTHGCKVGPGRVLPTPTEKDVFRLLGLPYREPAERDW
Put plainly: Inhibition of recombinant human His-tagged DNA polymerase lambda assessed as reduction in [3H]dTTP incorporation using poly(dA)/oligo(dT)18 as template/primer preincubated for 10 mins followed by template/primer addition measured after 60 mins. The essentials:
as §1

A short description of test [2]: Cytotoxicity against human HeLa cells assessed as reduction in cell viability after 24 hrs by MTT assay. The following applies: read-out: LD50 (the source's name). Format: functional. The essentials:
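HeLa human cervical cancer cultured cells. Potency is expressed as median lethal dose (LD50). Values are mean ± SD of five independent experiments.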
For orientation: Formazan colour is commonly taken as a measure of viable cells.

Usually IC50 stands for the concentration needed to halve the response being measured. For the compound `CC(C)=CCC[C@@]1(C)[C@H](C/C=C(\C)C/C=C/C(C)(C)O)C[C@]2(CC=C(C)C)C(=O)[C@@]1(CC=C(C)C)C(=O)C(C(=O)c1ccc(O)c(O)c1)=C2O`, the 50% inhibitory concentration (IC50) in test [1] is 8.8 µM; on DNA polymerase lambda, 5.6 µM. The CC50 in test [2] worked out at 73.4 µM.

In the case of `CC(C)=CCC/C(C)=C/C[C@@H]1C[C@]2(CC=C(C)C)C(=O)[C@@]3(CC=C(C)C)C(O[C@@H](C(C)(C)O)CC[C@@]13C)C(C(=O)c1ccc(O)c(O)c1)=C2O` (some centres undefined), the IC50 amounted to 5.4 µM in test [1] and 6.9 µM at DNA polymerase lambda. The CC50 in test [2] was 5.9 µM.

For `CC(C)=CCC/C(C)=C/CC1(CC=C(C)C)C(O)=C(C(=O)c2ccc(O)c(O)c2)C(=O)C2=C1OC(C)(C)C=C2` (centres undefined), the IC50 was found to be 7.9 µM in test [1] and 6.2 µM at DNA polymerase lambda. Besides, the CC50 in test [2] was 50.8 µM.

As to `C=C(C)[C@@H](O)CC/C(C)=C/C[C@@H]1C[C@]2(CC=C(C)C)C(=O)[C@@](CC=C(C)C)(C(=O)C(C(=O)c3ccc(O)c(O)c3)=C2O)[C@@]1(C)CCC=C(C)C`, the results for the IC50 (in test [1]; at DNA polymerase lambda) were 6.4 µM and 5.8 µM, respectively. The CC50 in test [2] came out at 9.9 µM.

Turning to `CC(C)=CC[C@@H]1C[C@]2(CC=C(C)C)C(=O)[C@@]3(CC=C(C)C)C(O[C@@H](C(C)(C)O)CC[C@@]13C)C(C(=O)c1ccc(O)c(O)c1)=C2O` (some centres undefined), the figures for the 50% inhibitory concentration (IC50) (in test [1]; at DNA polymerase lambda) were 5.6 µM and 7.4 µM, respectively. Moreover, the CC50 in test [2] turned out to be 6.5 µM.

As for `C=C(C)C(O)C[C@@H]1C[C@]2(CC=C(C)C)C(=O)[C@@](CC=C(C)C)(C(=O)C(C(=O)c3ccc(O)c(O)c3)=C2O)[C@@]1(C)CCC=C(C)C` (some centres undefined), the IC50 in test [1] came out at 8.6 µM; at DNA polymerase lambda, 8.8 µM. The CC50 in test [2] amounted to 66.5 µM.

As for `CC(C)=CCC[C@@]1(C)[C@H](CC=C(C)C)C[C@]2(CC=C(C)C)C(=O)[C@@]1(CC=C(C)C)C(=O)C(C(=O)c1cccc(O)c1)=C2O`, the results for the IC50 (in test [1]; at DNA polymerase lambda) were 6.5 µM and 5.7 µM, respectively. Moreover, the CC50 in test [2] is 10.2 µM.

For `C=C(C)[C@H](O)CC/C(C)=C/C[C@@H]1C[C@]2(CC=C(C)C)C(=O)[C@@](CC=C(C)C)(C(=O)C(C(=O)c3ccc(O)c(O)c3)=C2O)[C@@]1(C)CCC=C(C)C`, the IC50 amounted to 6.3 µM in test [1] and 5 µM on DNA polymerase lambda. In addition, the CC50 in test [2] is 9.8 µM.

For the compound `Cc1cn([C@H]2CC[C@@H](COP(=O)(O)OP(=O)(O)OP(=O)(O)O)O2)c(=O)[nH]c1=O`, the IC50 in test [1] was over 200 µM; at DNA polymerase lambda it was 28.7 µM. Further, the CC50 in test [2] was over 200 µM.

As for `C[C@@]1(CO)[C@H](O)CC[C@@]2(C)[C@H]1CC[C@H]1C[C@@H]3C[C@@]12CC[C@]3(O)CO` [APHIDICOLIN], the 50% inhibitory concentration (IC50) in test [1] is 19.6 µM; at DNA polymerase lambda, over 200 µM. The CC50 in test [2] worked out at 22 µM.

For `CC(C)=CCC[C@@]1(C)[C@H](CC=C(C)C)C[C@]2(CC=C(C)C)C(=O)[C@@]1(CC=C(C)C)C(=O)C(C(=O)c1ccc(O)c(O)c1)=C2O` [GUTTIFERONE K], on DNA polymerase lambda, the IC50 came out at 5.4 µM.

Turning to `CC(C)=CCC/C(C)=C/C[C@@H]1C[C@]2(CC=C(C)C)C(=O)[C@@](CC=C(C)C)(C(=O)C(C(=O)c3ccc(O)c(O)c3)=C2O)[C@@]1(C)CCC=C(C)C` [OBLONGIFOLIN C], the results for the half-maximal inhibitory concentration (IC50) (in test [1]; at DNA polymerase lambda) were 5.7 µM and 5.2 µM, respectively. In addition, in test [2], the CC50 is 7.3 µM.
